Most compounds without a hit are left out; they make up all but 5.2% or so of the library.
M1 agonist: M1 muscarinic receptor agonism. 3% of 64,000 active. B-score at 10 µM. CHO-M1 cells, Fluo-4 calcium fluorescence, agonist mode; hits give high values;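 active = fluorescence rise, raw or as B-score row- and column-corrected plate score, outside the 99.7% band of its plate's samples, either direction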
WNV protease inh: blocks West Nile virus NS2B-NS3 protease activity; P06935; WNV NS2B-NS3 protease, fluorogenic substrate Ex360/Em465; hits give low values; z-score (concentration not given with the values); 0.18% of 65,000 active; in the data active = z-score below about -3
Target sequence (P06935 1371-1501 limits assumed): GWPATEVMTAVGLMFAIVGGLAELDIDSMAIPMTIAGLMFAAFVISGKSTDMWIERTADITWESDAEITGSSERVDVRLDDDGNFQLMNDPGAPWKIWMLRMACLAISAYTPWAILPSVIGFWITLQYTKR
Target sequence (P06935 1502-1679 limits assumed): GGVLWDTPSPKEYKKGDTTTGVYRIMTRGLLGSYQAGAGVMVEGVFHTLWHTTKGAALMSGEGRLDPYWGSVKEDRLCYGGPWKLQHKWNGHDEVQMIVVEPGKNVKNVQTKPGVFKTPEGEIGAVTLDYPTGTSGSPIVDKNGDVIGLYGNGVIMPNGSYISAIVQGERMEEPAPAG
Ecoli WT expand: blocks growth of wild type E. coli BW25113 | OD600 absorbance | growth inhibition, % at 100 µM | 0.15% of 98,000 active;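 active = growth inhibition above about 50% at one test dose, limit read from the data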;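 note: growth measured after 20 h incubation at 37 °C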
tolC growth inh: E. coli tolC mutant growth inhibition | E. coli BW25113 tolC mutant growth, OD615 | growth inhibition, % at 10 µM (by protocol) | 2.2% of 65,000 active | AID 573;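 active = growth inhibition at or above a cutoff equal to the mean over every tested compound plus 3 SD, cut at about 60% in these data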;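 note: growth measured after 20 h incubation at 37 °C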
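System: E. coli ΔtolC::kan strain BW25113; Buffer or medium: LB broth supplemented with 50 µg/mL kanamycin; Compound: 10 µM final, single dose; Incubation: bacterial growth with compound for 20 h at 37 °C; Signal: A615 absorbance measurement; Evaluation: growth inhibition in percent.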
M1 antag: blocks the rat M1 muscarinic receptor response to acetylcholine; P08482; B-score at 10 µM; CHO-M1 cells, Fluo-4 calcium, ACh EC80 antagonist mode; hits give low values; 3.4% of 64,000 active;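 active = calcium fluorescence response, raw or row-and-column corrected B-score, differing from the plate sample mean either way at a set confidence level, mostly lower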
AP complement: alternative pathway complement inhibition, orthogonal assay; Human serum alternative complement pathway, LPS-coated ELISA, C3 deposition; tested in compound mixtures; inhibition, % at 5 µM; 0.08% of 62,000 active;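 active = inhibition above 30% in each of the two pooled mixtures holding the compound, so the lower value exceeds 30%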
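Assay system: human serum alternative complement pathway, C3 deposition on LPS-coated wells; Dosing: 5 µM per compound in ten-compound mixtures; Detection: Anti-C3 ELISA, OD 450 nm; Buffer or medium: Mg2+-EGTA GVB++ buffer containing human serum at 1:15 dilution; Timing: 1 h at 37 °C; Replication: two different pools per compound.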
A number is an active result; i = inactive; nt = no result shown.

SMILES	M1 agonist	WNV protease inh	Ecoli WT expand	tolC growth inh	M1 antag	AP complement
c1ccc2c(CNCCN3CCOCC3)cccc2c1	i	i	i	i	i	i
CC(C)N(Cc1nnc(-c2ccccc2Cl)o1)C(=O)c1cccc(C#N)c1	i	i	nt	i	i	i
O=C(Nc1nc(-c2ccccn2)cs1)C1COc2ccccc2O1 (stereo not given)	i	i	i	100	i	i
Cn1c(=O)n(Cc2ccc(F)cc2)c(=O)c2c1nc1n2CCCN1C1CCCCC1	i	i	i	i	i	i
CCN1/C(=C/c2ccc3ccccc3[n+]2CC)C=Cc2ccccc21	nt	nt	57	nt	nt	nt
COc1ccc(Cc2c(N)nc(N)nc2N)cc1	nt	nt	i	nt	nt	nt
COc1cc2cc(C(c3nnnn3C3CCCC3)N3CCCCC3)c(=O)[nH]c2cc1OC (stereo not given)	i	i	i	i	i	31
Oc1c(CN2CCc3ccccc3C2)cc(Cl)c2cccnc12	i	i	86	64	i	i
OC(c1ccccc1)(c1ccc(F)cc1)C(c1ccccc1)N1CCOCC1 (stereo not given)	nt	nt	i	nt	nt	nt
COc1ccc(CNC(=O)CN(C(=O)c2cc3sccc3n2C)C2CCCC2)cc1	i	i	i	i	i	i
O=C(NC12CC3CC(CC(C3)C1)C2)c1ccccc1O	i	i	i	62.5	i	i
Cc1nc2nc(-c3ccc(Cl)cc3)cn2nc1C	nt	nt	i	nt	nt	nt
C=CCNC(=S)N1CCN(c2ncc3c(=O)c(C(=O)O)cn(CC)c3n2)CC1	nt	nt	100	nt	nt	nt
C=CCn1cnc2c(c1=O)c1nc3ccccc3nc1n2-c1ccccc1	i	i	nt	i	-13.7	i
CCOC(=O)C(CC)n1cnc2c(nnn2-c2ccc(OC)cc2)c1=O (stereo not given)	i	i	i	i	i	i
Cc1cccn2c(=O)c(/C=C(\C#N)S(=O)(=O)c3ccccc3)c(N3CCC(C(N)=O)CC3)nc12	nt	nt	i	nt	nt	nt
N#Cc1ccc2ccn(CC(=O)NCc3ccccc3)c2c1	i	i	i	i	i	i
O=C1C2CC=CCC2C(=O)N1c1n[nH]c(CCc2ccccc2)n1 (stereo not given)	nt	nt	i	nt	nt	nt
CC(=O)[C@@H]1[C@@H]2C(=O)N(Cc3ccccc3)C(=O)[C@@H]2C2c3ccccc3C=CN21 (stereo not given in full)	25.5	i	i	i	i	i
O=C(Nc1ccc(Cl)c(Cl)c1)N1CCSC1c1ccco1 (stereo not given)	i	i	i	100	i	i
COc1ccc(-c2nc(-c3cccs3)c(-c3cccs3)[nH]2)cc1O	i	i	i	97	i	i
OCCN1CCN(C(=S)NCCc2ccccc2)CC1	nt	nt	i	nt	nt	nt
Cc1ccc2[nH]c3c(c2c1)CCc1cn[nH]c1-3	i	i	i	100	i	i
O=c1c2c3nc4ccccc4nc3n(CCN3CCOCC3)c2ncn1CCN1CCOCC1	2.72	i	nt	i	i	i
CCCn1c2ccccc2c2nc3ccccc3nc21	i	i	i	69	i	i
SMILES	M1 agonist	WNV protease inh	Ecoli WT expand	tolC growth inh	M1 antag	AP complement
O=C(Cn1c(C(=O)NCc2ccco2)cc2sccc21)c1ccccc1	i	i	i	65	i	i
CCCCCCCCC[n+]1cccc2c3ccccc3ccc21	nt	nt	70	nt	nt	nt
CCCCn1c(SCC(=O)Nc2ccc3c(c2)OCO3)nc2c1c(=O)n(C)c(=O)n2C	i	i	i	i	i	i
C=CCn1cnc2c(c1=O)c1nc3ccccc3nc1n2/N=C/c1ccccn1	8.09	i	nt	i	-4.12	i
O=C(CN1CCN(c2nc(-c3ccc(F)cc3)cs2)CC1)NCc1ccc2c(c1)OCO2	i	i	i	80	i	i
C(=N\c1nccs1)/Nc1nccs1	i	i	i	i	i	i
O=C1CN(C(=O)c2ccc(Br)o2)C(c2ccccc2)c2cc(Cl)ccc2N1 (stereo not given)	i	i	i	85.2	i	i
O=C(NCCc1ccccc1)C1CCCN(S(=O)(=O)c2cccs2)C1 (stereo not given)	i	i	i	i	i	i
Cc1ccc2c(c1)C(N1CCCC1=O)CC(c1ccco1)N2 (stereo not given)	2.61	i	i	i	i	i
Cc1occc1C(=O)NCc1cccc(CNC(=O)c2ccoc2C)c1	i	i	i	i	i	i
COc1cccc(C2=CC(c3cccc(OC)c3OC)n3nnnc3N2)c1 (stereo not given)	i	i	i	i	i	i
CCN1C(=O)CSC1=NC1C2CC3CC(C2)CC1C3 (stereo not given)	i	i	i	88	i	i
Cc1nn(C)c(C)c1NC(=O)CSc1nc(C2CC2)nc2c1cnn2-c1ccccc1	nt	nt	i	nt	nt	nt
COc1ccc(C)cc1NC(=O)c1cc2c(C)nc3ccccc3c2o1	i	i	nt	i	i	i
O=C(Cc1ccc(Br)cc1)c1ccc(O)cc1O	i	i	59	95	i	i
CSc1ccccc1NC(=O)COc1ccc(S(=O)(=O)N2CCCC2)cc1	nt	i	i	i	nt	i
CCc1sc(C(=O)NCc2cc(C)n(C)n2)cc1Br	-5.1	i	i	i	i	i
CC(=O)NC(CC(=O)NCC(c1ccco1)N(C)C)c1ccccc1 (stereo not given)	i	i	nt	i	i	i
Cc1cc(=O)[nH]c(Nc2c(C)n(C)n(-c3ccccc3)c2=O)n1	i	i	i	i	i	i
Cc1ccc2nc(-c3ccc4c(c3)OCCO4)cc(C(=O)O)c2c1	i	i	i	i	i	i
O=C(CCN1CCCCC1)Nc1ccc(Br)cc1	i	i	i	i	i	i
CCOc1ccc(C(=O)Nc2ccc(NC(=O)c3ccco3)c(Cl)c2)cc1Cl	nt	nt	i	nt	nt	nt
CCCCn1nnnc1SCC(=O)Nc1ccc(N(C)C)cc1	nt	nt	i	nt	nt	nt
Cc1cccc(Cn2c(SCCN3CCCCC3)nc3c2c(=O)[nH]c(=O)n3C)c1	i	i	nt	i	-3.6	i
Cc1ccc2nc3c(cc(C(=O)NCc4cccnc4)c(=N)n3C(C)C)c(=O)n2c1	i	i	nt	i	i	i
SMILES	M1 agonist	WNV protease inh	Ecoli WT expand	tolC growth inh	M1 antag	AP complement
CC(C)C[C@H](NC(=O)NC(C)C)C(=O)O	i	i	i	i	i	i
CN(C)c1ccc(NC(=O)CN2CCC(N3CCCCC3)CC2)cc1	nt	nt	i	nt	nt	nt
CCC(=O)Nc1cc(C(F)(F)F)ccc1N1CCOCC1	i	i	i	i	i	i
COc1cc(NC(=O)CSc2nccc(C)n2)c(C(=O)O)cc1OC	i	i	i	i	1.2	i
c1csc(-c2nc3nc4ccccc4nc3n2Cc2ccc3c(c2)OCO3)c1	i	i	i	66	i	i
CCOC(=O)c1c(C)[nH]c(C(=O)CN2C(=O)NC(C)(c3ccc(C)cc3)C2=O)c1C (stereo not given)	i	i	nt	i	i	i
Cn1c(=O)c2c(nc(N3CCCCCC3)n2Cc2cccc3ccccc23)n(C)c1=O	i	i	i	74	i	i
CCOc1ccc(Br)cc1S(=O)(=O)Nc1ccccc1N1CCOCC1	i	i	i	i	i	i
O=C(O)c1ccccc1C(=O)N1CCN(c2ccccc2)CC1	i	i	i	i	i	i
CSc1nc(C)cc(-n2ccc(=O)[nH]c2=O)n1	i	i	i	i	1	i
